{"source": "ChEMBL document CHEMBL4414577", "about": "“Discovery of Pyrrolo[2,3-b]pyridine (1,7-Dideazapurine) Nucleoside Analogues as Anti-Trypanosoma cruzi Agents” (J Med Chem, 2019)", "key": {"Trypanosoma cruzi [1]": {"system": "Trypanosoma cruzi", "assay": "Antitrypanosomal activity against bloodstream form of Trypanosoma cruzi Y trypomastigotes measured after 24 hrs by Neubauer chamber-based light microscopic analysis", "format": "functional, organism-based"}, "[2]": {"assay": "Drug metabolism in mouse liver microsomes assessed as UGT-mediated metabolism by measuring compound remaining at 5 uM incubated for 15 mins in presence of UDPGA by UPLC-MS analysis", "format": "ADME", "conditions": "read-out: Stability", "how_it_was_run": "(§1)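 Compound incubated with male mouse, rat, dog or pooled human S9 fractions, with NADPH (phase I) or […], sampled at 0, 15, 30 and 60 min. Read-out is percent parent remaining. Two independent experiments of two biological replicates; diclofenac and fluconazole used as assay controls.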"}, "Trypanosoma cruzi [3]": {"system": "Trypanosoma cruzi", "assay": "In vivo antitrypanosomal activity against Trypanosoma cruzi Y trypomastigotes infected in Swiss mouse assessed as mouse survival at 25 mg/kg, po administered twice daily for 5 days with 2 days interval for 3 cycles and measured […]", "format": "functional, organism-based", "how_it_was_run": "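Male Swiss Webster mice infected i.p. with 10⁴ Y-strain bloodstream trypomastigotes; six per group. Oral gavage from 5 dpi for 15 days (three 5-day rounds, 2 days off): test compound 25 mg/kg b.i.d., benznidazole 100 mg/kg s.i.d. Parasites counted in 5 μL tail blood to 30 dpi; mortality followed to 53 dpi.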"}, "L929": {"system": "L929", "assay": "Cytotoxicity against mouse L929 cells assessed as reduction in cell viability", "format": "cell-based"}, "[4]": {"assay": "Drug metabolism in rat liver microsomes assessed as CYP450-mediated metabolism by measuring parent compound remaining at 5 uM incubated for 30 mins in presence of NADPH by UPLC-MS analysis", "format": "ADME", "conditions": "read-out: Stability", "how_it_was_run": "as §1"}, "[5]": {"assay": "Drug metabolism in dog liver microsomes assessed as CYP450-mediated metabolism by measuring parent compound remaining at 5 uM measured immediately in presence of NADPH by UPLC-MS analysis", "format": "ADME, Canis lupus familiaris", "conditions": "read-out: Stability", "how_it_was_run": "as §1"}, "[6]": {"assay": "Toxicity in Swiss Webster mouse infected with Trypanosoma cruzi Y trypomastigotes assessed as appearance of clinical symptoms at 25 mg/kg, po administered twice daily via gavage for 5 days starting from 5 days post-infection and measured daily up to 40 days post-infection", "format": "organism-based", "conditions": "in vivo", "how_it_was_run": "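Male Swiss Webster mice were infected i.p. with 10⁴ Y-strain trypomastigotes and treated by oral gavage for 5 days from 5 dpi. Regimens were 25 mg/kg b.i.d. (10% EtOH/citrate vehicle) or benznidazole 100 mg/kg s.i.d. Body weight and visual clinical signs were monitored, with daily mortality checks up to 40 dpi. There were six mice per group.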"}, "Trypanosoma cruzi [7]": {"system": "Trypanosoma cruzi", "assay": "In vivo antitrypanosomal activity against Trypanosoma cruzi Y trypomastigotes infected in Swiss mouse assessed as reduction in parasitemia at 25 mg/kg, po administered twice daily via gavage for 5 days starting from 5 days post-infection and measured up to 30 days post-infection by light microscopic method relative to control", "format": "functional", "parameters": "scale not given: the % may be the effect or the level left", "how_it_was_run": "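Male Swiss Webster mice (18-20 g, six per group) were infected i.p. with 10⁴ Y-strain bloodstream trypomastigotes. Treatment began at 5 dpi, only in mice with detectable parasitemia. Dosing was 25 mg/kg b.i.d. by oral gavage for 5 days, using a 2.0 mg/mL formulation in 10% EtOH, 0.1 M citrate pH 3.02. Parasites in 5 μL tail-vein blood were counted microscopically up to 30 dpi, against vehicle-treated infected mice.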"}}, "note": "Activity calls are given as the source filed them. The rule behind the calls is not given here."}
{"compound": "Nc1ccnc2c1c(I)cn2[C@@H]1O[C@H](CO)[C@@H](O)[C@H]1O", "values": [{"measurement": "EC50", "setting": "Trypanosoma cruzi [1]", "result": "> 70", "unit": "µM"}, {"measurement": "remaining at 0.25 h, 5 µM", "setting": "[2]", "result": 102, "unit": "%"}, {"measurement": "Activity", "setting": "Trypanosoma cruzi [3]", "result": "inactive"}, {"measurement": "EC50", "setting": "L929", "result": "> 200", "unit": "µM"}, {"measurement": "remaining at 0.5 h, 5 µM", "setting": "[4]", "result": 87, "unit": "%"}, {"measurement": "remaining at 0 min, 5 µM", "setting": "[5]", "result": 100, "unit": "%"}, {"measurement": "Activity", "setting": "[6]", "result": "Non-Toxic"}, {"measurement": "Activity", "setting": "Trypanosoma cruzi [7]", "result": 100, "unit": "%"}]}
